Reference: ChEMBL document CHEMBL2384910, “Lead optimization of 5-amino-6-(2,2-dimethyl-5-oxo-4-phenylpiperazin-1-yl)-4-hydroxyhexanamides to reduce a cardiac safety issue: discovery of DS-8108b, an orally active renin inhibitor” (Bioorg Med Chem, 2013)
Changes are numbered by the printed parent chain. Each block holds one molecule with its values, some of them ahead of it.

How the values were obtained:
[1] = biological target: T1, Renin (Macaca fascicularis) (UniProt Q6DLS0); experiment: Ratio of compound IC50 to aliskiren IC50 for renin in cynomolgus monkey plasma
T1 sequence (whole entry): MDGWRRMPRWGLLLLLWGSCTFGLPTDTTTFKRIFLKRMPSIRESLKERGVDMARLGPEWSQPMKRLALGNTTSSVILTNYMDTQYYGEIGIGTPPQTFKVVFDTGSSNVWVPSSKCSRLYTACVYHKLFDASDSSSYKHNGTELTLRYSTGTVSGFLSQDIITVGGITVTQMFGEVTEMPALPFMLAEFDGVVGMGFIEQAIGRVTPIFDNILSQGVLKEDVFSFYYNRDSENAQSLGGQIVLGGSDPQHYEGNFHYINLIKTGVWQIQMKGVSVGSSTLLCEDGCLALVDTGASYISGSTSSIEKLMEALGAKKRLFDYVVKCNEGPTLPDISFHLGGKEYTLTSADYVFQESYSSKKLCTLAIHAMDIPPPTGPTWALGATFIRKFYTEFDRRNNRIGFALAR

[2] = biological target: T2, Renin (Macaca fascicularis, UniProt Q6DLS0); experiment: Inhibition of renin in cynomolgus monkey plasma after 1 hr by RIA
T2 sequence (Q6DLS0 whole entry): T1 sequence (whole entry)
Procedure, shortened: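 Pooled mixed-gender EDTA cynomolgus monkey plasma with pH adjusting solution and Inhibitor A, compound in 1% DMSO final, incubated 1 h at 37 °C. Angiotensin I by competitive RIA; uninhibited and 4 °C controls define % inhibition; IC50 from four-parameter fit; ratio is compound IC50 over aliskiren IC50 in same plasma batch; ≥2 replicates.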

[3] = biological target: T3, Renin (Homo sapiens, UniProt P00797); experiment: Inhibition of human recombinant renin using Arg-Glu(EDANS)-Ile-His-Pro-Phe-His-Leu-Val-Ile-His-Thr-Lys (DABCYL)-Arg as substrate incubated for 10 mins prior to substrate addition measured after 90 mins by fluorescence assay
T3 sequence (P00797 whole entry): T1 sequence (whole entry) with A68T, L214I, A235S
Procedure, shortened: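 Trypsin-activated recombinant human renin in 50 mM Tris-HCl pH 7.9, 100 mM NaCl, preincubated with compound 10 min at room temperature; FRET substrate Arg-Glu(EDANS)…Lys(DABCYL)-Arg added, 90 min at 37 °C.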

[4] = system: Rattus norvegicus; experiment: Cardiotoxicity in Sprague-Dawley rat electrophysiology model assessed as QRS complex abnormalities at 10 mg/kg, iv by ECG analysis; format: toxicity, organism-based; set-up: dose 10 mg/kg, route intravenous; details: in vivo
Procedure, shortened: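 Male Sprague-Dawley rats anesthetized with inactin 100 mg/kg ip; surface lead II ECG recorded continuously. Compounds given as iv bolus via right jugular vein catheter after stabilization; QRS complex abnormality scored as no, moderate or severe change; n = 2 at 10 mg/kg.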

Structure (SMILES): CC(C)[C@H](C[C@H](O)[C@@H](N)CN1CC(=O)N(c2cc(F)ccc2Cl)CC1(C)C)C(=O)N[C@H]1C2CC3CC1C[C@](O)(C3)C2.O=C(O)/C=C/C(=O)O
- Ratio IC50 [1]: 0.7
- IC50 [2]: 7.8 nM
- IC50 [3]: 1.9 nM
- Activity [4]: Non-toxic

Structure (SMILES): CC[C@H](C[C@H](O)[C@@H](N)CN1CC(=O)N(c2ccccc2Cl)CC1(C)C)C(=O)Nc1ccc(OC)cc1.O=C(O)/C=C/C(=O)O
- Ratio IC50 [1]: 2.1
- IC50 [2]: 11 nM
- IC50 [3]: 1.4 nM
- Activity [4]: Toxic

- Ratio IC50 [1]: 1.2
Structure (SMILES): CCCCNC(=O)[C@@H](C[C@H](O)[C@@H](N)CN1CC(=O)N(c2cc(F)ccc2Cl)CC1(C)C)C(C)C

Structure (SMILES): CC(C)CNC(=O)[C@@H](C[C@H](O)[C@@H](N)CN1CC(=O)N(c2ccccc2Cl)CC1(C)C)C(C)C.O=C(O)/C=C/C(=O)O
- Ratio IC50 [1]: 0.7
- IC50 [2]: 4 nM
- IC50 [3]: 1.4 nM
- Activity [4]: Toxic

Structure (SMILES): CC[C@H](C[C@H](O)[C@@H](N)CN1CC(=O)N(c2ccccc2Cl)CC1(C)C)C(=O)NCC1(CO)CCCCC1.O=C(O)/C=C/C(=O)O
- Ratio IC50 [1]: 0.6
- IC50 [2]: 3.4 nM
- IC50 [3]: 1.1 nM
- Activity [4]: Toxic

Structure (SMILES): COC(=O)C(C)(C)CNC(=O)[C@@H](C[C@H](O)[C@@H](N)CN1CC(=O)N(c2ccccc2Cl)CC1(C)C)C(C)C.O=C(O)/C=C/C(=O)O
- Ratio IC50 [1]: 1.6
- IC50 [2]: 23 nM
- IC50 [3]: 1.8 nM
- Activity [4]: Toxic

Structure (SMILES): Cc1cccc(NC(=O)[C@@H](C[C@H](O)[C@@H](N)CN2CC(=O)N(c3ccccc3Cl)CC2(C)C)C(C)C)n1.O=C(O)/C=C/C(=O)O
- Ratio IC50 [1]: 7.3
- IC50 [2]: 47 nM
- IC50 [3]: 5.6 nM
- Activity [4]: Toxic

Structure (SMILES): Cc1ccc(F)cc1N1CC(C)(C)N(C[C@H](N)[C@@H](O)C[C@@H](C)C(=O)NCC(C)(C)C)CC1=O.O=C(O)/C=C/C(=O)O
- Ratio IC50 [1]: 0.6
- IC50 [2]: 3.4 nM
- IC50 [3]: 1.1 nM
- Activity [4]: Toxic

Structure (SMILES): CC(C)[C@H](C[C@H](O)[C@@H](N)CN1CC(=O)N(c2ccccc2Cl)CC1(C)C)C(=O)Nc1ccc(F)cc1.O=C(O)/C=C/C(=O)O
- Ratio IC50 [1]: 1.2
- IC50 [2]: 7.2 nM
- IC50 [3]: 1.4 nM
- Activity [4]: Toxic

Structure (SMILES): CC(C)[C@H](C[C@H](O)[C@@H](N)CN1CC(=O)N(c2ccccc2Cl)CC1(C)C)C(=O)Nc1ccncc1.O=C(O)/C=C/C(=O)O
- Ratio IC50 [1]: 1.5
- IC50 [2]: 15 nM
- IC50 [3]: 1.6 nM
- Activity [4]: Toxic

Structure (SMILES): CC(C)[C@H](C[C@H](O)[C@@H](N)CN1CC(=O)N(c2ccccc2Cl)CC1(C)C)C(=O)NC12CC3CC(CC(O)(C3)C1)C2.O=C(O)/C=C/C(=O)O
- Ratio IC50 [1]: 0.7
- IC50 [2]: 6.5 nM
- IC50 [3]: 2 nM
- Activity [4]: Toxic

- Ratio IC50 [1]: 0.5
- IC50 [2]: 2.1 nM
- IC50 [3]: 1 nM
Structure (SMILES): C[C@H](C[C@H](O)[C@@H](N)CN1CC(=O)N(c2ccccc2Cl)CC1(C)C)C(=O)NCC(C)(C)C

- Ratio IC50 [1]: 1.9
- IC50 [2]: 19 nM
- IC50 [3]: 2.1 nM
Structure (SMILES): CC(C)[C@H](C[C@H](O)[C@@H](N)CN1CC(=O)N(c2ccccc2Cl)CC1(C)C)C(=O)Nc1cccnc1

Structure (SMILES): CC(C)[C@H](C[C@H](O)[C@@H](N)CN1CC(=O)N(c2ccccc2Cl)CC1(C)C)C(=O)Nc1ccccc1.O=C(O)/C=C/C(=O)O
- Ratio IC50 [1]: 1.3
- IC50 [2]: 9.2 nM
- IC50 [3]: 1.4 nM
- Activity [4]: Toxic

Structure (SMILES): C[C@H](C[C@H](O)[C@@H](N)CN1CC(=O)N(c2ccccc2Cl)CC1(C)C)C(=O)N[C@H]1C2CC3CC1C[C@](O)(C3)C2.O=C(O)/C=C/C(=O)O
- Ratio IC50 [1]: 1.6
- IC50 [2]: 7.3 nM
- IC50 [3]: 1.1 nM
- Activity [4]: Non-toxic

Structure (SMILES): CC(C)[C@H](C[C@H](O)[C@@H](N)CN1CC(=O)N(c2ccccc2Cl)CC1(C)C)C(=O)Nc1ccc(F)cc1F.O=C(O)/C=C/C(=O)O
- Ratio IC50 [1]: 3
- IC50 [2]: 14 nM
- IC50 [3]: 2 nM
- Activity [4]: Toxic

Structure (SMILES): CCCCNC(=O)[C@@H](C[C@H](O)[C@@H](N)CN1CC(=O)N(c2ccccc2Cl)CC1(C)C)C(C)C.O=C(O)/C=C/C(=O)O
- Ratio IC50 [1]: 0.8
- Activity [4]: Toxic

- Ratio IC50 [1]: 13
- IC50 [2]: 33 nM
- IC50 [3]: 6.7 nM
Structure (SMILES): CC[C@H](C[C@H](O)[C@@H](N)CN1CC(=O)N(c2ccccc2Cl)CC1(C)C)C(=O)Nc1cc(OC)ccn1

Structure (SMILES): CC(C)[C@H](C[C@H](O)[C@@H](N)CN1CC(=O)N(c2ccccc2Cl)CC1(C)C)C(=O)NCC(C)(C)C(N)=O.O=C(O)/C=C/C(=O)O
- Ratio IC50 [1]: 1.2
- Activity [4]: Non-toxic

Structure (SMILES): CC[C@H](C[C@H](O)[C@@H](N)CN1CC(=O)N(c2ccccc2Cl)CC1(C)C)C(=O)Nc1ccc(C)cc1.O=C(O)/C=C/C(=O)O
- Ratio IC50 [1]: 4.5
- IC50 [2]: 28 nM
- IC50 [3]: 3.2 nM
- Activity [4]: Toxic

Structure (SMILES): CC(C)CNC(=O)C(C)(C)C[C@H](O)[C@@H](N)CN1CC(=O)N(c2cc(F)ccc2Cl)CC1(C)C.O=C(O)/C=C/C(=O)O
- Ratio IC50 [1]: 132
- IC50 [2]: 738 nM
- IC50 [3]: 97 nM
- Activity [4]: Toxic

Structure (SMILES): Cc1ccc(F)cc1N1CC(C)(C)N(C[C@H](N)[C@@H](O)C[C@H](C(=O)Nc2cccnc2)C(C)C)CC1=O.O=C(O)/C=C/C(=O)O
- Ratio IC50 [1]: 3.3
- IC50 [2]: 33 nM
- IC50 [3]: 2.4 nM
- Activity [4]: Toxic

Structure (SMILES): CC[C@H](C[C@H](O)[C@@H](N)CN1CC(=O)N(c2ccccc2Cl)CC1(C)C)C(=O)Nc1ccc(F)cc1.O=C(O)/C=C/C(=O)O
- Ratio IC50 [1]: 0.9
- IC50 [2]: 3.4 nM
- IC50 [3]: 1.6 nM
- Activity [4]: Toxic

Structure (SMILES): CC(C)[C@H](C[C@H](O)[C@@H](N)CN1CC(=O)N(c2ccccc2Cl)CC1(C)C)C(=O)NC1CCOCC1.O=C(O)/C=C/C(=O)O
- Ratio IC50 [1]: 1.4
- IC50 [2]: 9.8 nM
- IC50 [3]: 2 nM
- Activity [4]: Toxic

Structure (SMILES): CC(C)[C@H](C[C@H](O)[C@@H](N)CN1CC(=O)N(c2ccccc2Cl)CC1(C)C)C(=O)N[C@H]1C2CC3CC1C[C@](O)(C3)C2.O=C(O)/C=C/C(=O)O
- Ratio IC50 [1]: 0.9
- IC50 [2]: 2.2 nM
- IC50 [3]: 1.3 nM
- Activity [4]: Non-toxic

Structure (SMILES): CC[C@H](C[C@H](O)[C@@H](N)CN1CC(=O)N(c2ccccc2Cl)CC1(C)C)C(=O)NCC1(CO)CCCC1.O=C(O)/C=C/C(=O)O
- Ratio IC50 [1]: 0.7
- IC50 [2]: 3 nM
- IC50 [3]: 1.1 nM
- Activity [4]: Toxic

Structure (SMILES): CC[C@H](C[C@H](O)[C@@H](N)CN1CC(=O)N(c2ccccc2Cl)CC1(C)C)C(=O)NCC(C)(C)C.O=C(O)/C=C/C(=O)O
- Ratio IC50 [1]: 0.3
- IC50 [2]: 2.3 nM
- IC50 [3]: 0.8 nM
- Activity [4]: Toxic

Structure (SMILES): CC(C)[C@H](C[C@H](O)[C@@H](N)CN1CC(=O)N(c2ccccc2Cl)CC1(C)C)C(=O)NCC(C)(C)O.O=C(O)/C=C/C(=O)O
- Ratio IC50 [1]: 1.9
- IC50 [2]: 15 nM
- IC50 [3]: 2.4 nM
- Activity [4]: Non-toxic

Structure (SMILES): CC[C@H](C[C@H](O)[C@@H](N)CN1CC(=O)N(c2ccccc2Cl)CC1(C)C)C(=O)Nc1ccc(F)cn1.O=C(O)/C=C/C(=O)O
- Ratio IC50 [1]: 0.6
- IC50 [2]: 2.1 nM
- IC50 [3]: 1 nM
- Activity [4]: Toxic

Structure (SMILES): Cc1ccc(F)cc1N1CC(C)(C)N(C[C@H](N)[C@@H](O)C[C@H](C(=O)N[C@H]2C3CC4CC2C[C@](O)(C4)C3)C(C)C)CC1=O.O=C(O)/C=C/C(=O)O
- Ratio IC50 [1]: 0.9
- IC50 [2]: 10 nM
- IC50 [3]: 1.7 nM
- Activity [4]: Non-toxic

Structure (SMILES): CC[C@H](C[C@H](O)[C@@H](N)CN1CC(=O)N(c2cc(F)ccc2Cl)CC1(C)C)C(=O)N[C@H]1C2CC3CC1C[C@](O)(C3)C2.O=C(O)/C=C/C(=O)O
- Ratio IC50 [1]: 0.7
- IC50 [2]: 3.6 nM
- IC50 [3]: 1.4 nM
- Activity [4]: Non-toxic

Structure (SMILES): CC(C)[C@H](C[C@H](O)[C@@H](N)CN1CC(=O)N(c2ccccc2Cl)CC1(C)C)C(=O)Nc1ccc(F)c(F)c1.O=C(O)/C=C/C(=O)O
- Ratio IC50 [1]: 4.5
- IC50 [2]: 21 nM
- IC50 [3]: 1.9 nM
- Activity [4]: Toxic

- Ratio IC50 [1]: 16
- IC50 [2]: 39 nM
- IC50 [3]: 16 nM
Structure (SMILES): Cc1ccc(F)cc1N1CC(C)(C)N(C[C@H](N)[C@@H](O)C[C@H](C(=O)NCC(C)(C)C(=O)O)C(C)C)CC1=O
